In ChEMBL document CHEMBL4043302, “Lead Diversification at the Nanomole Scale Using Liver Microsomes and Quantitative Nuclear Magnetic Resonance Spectroscopy: Application to Phosphodiesterase 2 Inhibitors” (J Med Chem, 2018):
Each block holds one compound with its values, some of them ahead of it.

Experiments:
[1] = Drug metabolism in cynomolgus monkey liver microsomes assessed as 5-(Difluoromethyl)-2-methyl-7-(3-methyl-5-(4-(trifluoromethyl)-phenyl)-1H-pyrazol-4-yl)imidazo[5,1-f ][1,2,4]triazin-4(3H)-one at 20 uM after 1.5 hrs by UHPLC-UV-HRMS method; format: ADME, Macaca fascicularis, microsome
Summary of the method: (§1)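 Preparative incubation: substrate 20 µM with liver microsomes (2 mg/mL) of the listed species in 0.1 M potassium phosphate, pH 7.5, with MgCl2 3.3 mM and NADPH 1.3 mM. Run at 37°C in a shaking water bath and stopped with an equal volume of CH3CN. Products were fractionated by HPLC and quantified by qNMR in d6-DMSO.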

[2] = Drug metabolism in cynomolgus monkey liver microsomes assessed as 5-(Difluoromethyl)-7-(3-(hydroxymethyl)-1-methyl-5-(4-(trifluoromethyl)phenyl)-1H-pyrazol-4-yl)-2-methylimidazo[5,1-f ]-[1,2,4]triazin-4(3H)-one formation at 20 uM after 1.5 hrs by UHPLC-UV-HRMS method; format: ADME, Macaca fascicularis, microsome; summary of the method: as §1
[3] = Intrinsic clearance in human hepatocytes assessed per million cells at 1 uM after 0.5 to 4 hrs by HPLC-HRMS method; format: ADME, cell-based, Hepatocyte; details: human hepatocytes, read-out: CLH
Summary of the method: (§2)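 Compound at 1 µM was dried from d6-DMSO and redissolved in Williams E medium. Pooled human hepatocytes were added at 680000 cells/mL. Samples were quenched in water/CH3CN (2:1) with 2% formic acid and clozapine as internal standard, then analysed by HPLC-HRMS in positive-ion full scan. k came from the slope of ln peak-area ratio versus time; CLint = k / cell concentration. Non-specific binding was not measured.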

[4] = Apparent permeability across RRCK cells after 1.5 hrs; format: ADME, cell-based, Canis lupus familiaris, MDCKII-LE; details: dog, MDCK
[5] = Drug metabolism in hamster liver microsomes assessed as 5-(Hydroxymethyl)-7-(5-(6-methoxypyridin-3-yl)-3-methyl-1Hpyrazol-4-yl)-2-methylimidazo[5,1-f ][1,2,4]triazin-4(3H)-one formation at 20 uM after 1.5 hrs by UHPLC-UV-HRMS method; format: ADME, microsome; details: cricetinae; summary of the method: as §1
[6] = Drug metabolism in hamster liver microsomes assessed as 7-(5-(6-Methoxypyridin-3-yl)-3-methyl-1H-pyrazol-4-yl)-2,5-dimethylimidazo[5,1-f ][1,2,4]triazin-4(3H)-one formation at 20 uM after 1.5 hrs by UHPLC-UV-HRMS method; format: ADME, microsome; details: cricetinae; summary of the method: as §1
[7] = Drug metabolism in hamster liver microsomes assessed as 5-(Hydroxymethyl)-7-(5-(6-methoxypyridin-3-yl)-1,3-dimethyl-1H-pyrazol-4-yl)-2-methylimidazo[5,1-f ][1,2,4]triazin-4(3H)-one formation at 20 uM after 1.5 hrs by UHPLC-UV-HRMS method; format: ADME, microsome; details: cricetinae; summary of the method: as §1
[8] = Metabolic stability in human hepatocytes at 1 uM after 0.5 to 4 hrs by HPLC-HRMS method; format: ADME, cell-based, Hepatocyte; summary of the method: as §2
[9] = Drug metabolism in hamster liver microsomes assessed as 7-(5-(6-Hydroxypyridin-3-yl)-3-methyl-1H-pyrazol-4-yl)-2,5-dimethylimidazo[5,1-f ][1,2,4]triazin-4(3H)-one formation at 20 uM after 1.5 hrs by UHPLC-UV-HRMS method; format: ADME, microsome; details: cricetinae; summary of the method: as §1
Liver [10] = experiment: Drug metabolism in mouse liver microsomes assessed as 7-(5-(4-Chlorophenyl)-3-(hydroxymethyl)-1-methyl-1H-pyrazol-4-yl)-2,5-dimethylimidazo[5,1-f ][1,2,4]triazin-4(3H)-one formation at 20 uM after 1.5 hrs by UHPLC-UV-HRMS method; format: ADME, microsome; summary of the method: as §1
Liver [11] = experiment: Drug metabolism in mouse liver microsomes assessed as 7-(5-(4-Chlorophenyl)-1,3-dimethyl-1H-pyrazol-4-yl)-5-(hydroxymethyl)-2-methylimidazo[5,1-f ][1,2,4]triazin-4(3H)-one formation at 20 uM after 1.5 hrs by UHPLC-UV-HRMS method; format: ADME, microsome; summary of the method: as §1
[12] = Drug metabolism in cynomolgus monkey liver microsomes assessed as 7-(3-(Hydroxymethyl)-1-methyl-5-(5-(trifluoromethyl)pyridin-2-yl)-1H-pyrazol-4-yl)-2,5-dimethylimidazo[5,1-f ][1,2,4]triazin-4(3H)-one formation at 20 uM after 1.2 hrs by UHPLC-UV-HRMS method; format: ADME, Macaca fascicularis, microsome; summary of the method: as §1
[13] = Drug metabolism in cynomolgus monkey liver microsomes assessed as 4-(2,5-Dimethyl-4-oxo-3,4-dihydroimidazo[5,1-f ][1,2,4]triazin-7-yl)-1-methyl-5-(5-(trifluoromethyl)pyridin-2-yl)-1H-pyrazole-3-carbaldehyde formation at 20 uM after 1.2 hrs by UHPLC-UV-HRMS method; format: ADME, Macaca fascicularis, microsome; summary of the method: as §1
[14] = Drug metabolism in cynomolgus monkey liver microsomes assessed as 7-(1,3-Dimethyl-5-(5-(trifluoromethyl)pyridin-2-yl)-1H-pyrazol-4-yl)-5-(hydroxymethyl)-2-methylimidazo[5,1-f ][1,2,4]triazin-4(3H)-one formation at 20 uM after 1.2 hrs by UHPLC-UV-HRMS method; format: ADME, Macaca fascicularis, microsome; summary of the method: as §1
[15] = Drug metabolism in cynomolgus monkey liver microsomes assessed as 5-(Hydroxymethyl)-7-(3-(hydroxymethyl)-1-methyl-5-(5-(trifluoromethyl)pyridin-2-yl)-1H-pyrazol-4-yl)-2-methylimidazo-[5,1-f ][1,2,4]triazin-4(3H)-one formation at 20 uM after 1.2 hrs by UHPLC-UV-HRMS method; format: ADME, Macaca fascicularis, microsome; summary of the method: as §1
[16] = biological target: cGMP-dependent 3',5'-cyclic phosphodiesterase (Homo sapiens, UniProt O00408); experiment: Inhibition of human PDE2A1 using 3',5'-[3H]cGMP as substrate after 30 mins by scintillation proximity assay
Liver [17] = experiment: Drug level in human liver microsomes treated with 5-(5-(Cyclopentylmethyl)-4,5,6,7-tetrahydropyrazolo[1,5-a]-pyrazin-3-yl)-7-methylimidazo[5,1-f ][1,2,4]triazin-4(3H)-one at 20 uM after 1.5 hrs by UHPLC-UV-HRMS method; format: ADME, microsome; summary of the method: as §1
[18] = Drug metabolism in rabbit liver microsomes assessed as 7-(3-(Hydroxymethyl)-5-(3-(hydroxymethyl)-4-(trifluoromethyl)-phenyl)-1-methyl-1H-pyrazol-4-yl)-2,5-dimethylimidazo[5,1-f ]-[1,2,4]triazin-4(3H)-one formation at 20 uM after 1 hr by UHPLC-UV-HRMS method; format: ADME, Oryctolagus cuniculus, microsome; summary of the method: as §1
[19] = Drug metabolism in rabbit liver microsomes assessed as 4-(2,5-Dimethyl-4-oxo-3,4-dihydroimidazo[5,1-f ][1,2,4]triazin-7-yl)-1-methyl-5-(3-methyl-4-(trifluoromethyl)phenyl)-1H-pyrazole-3-carboxylic acid formation at 20 uM after 1 hr by UHPLC-UV-HRMS method; format: ADME, Oryctolagus cuniculus, microsome; summary of the method: as §1
[20] = Drug metabolism in rabbit liver microsomes assessed as 7-(5-(3-(Hydroxymethyl)-4-(trifluoromethyl)phenyl)-1,3-dimethyl-1H-pyrazol-4-yl)-2,5-dimethylimidazo[5,1-f ][1,2,4]triazin-4(3H)-one formation at 20 uM after 1 hr by UHPLC-UV-HRMS method; format: ADME, Oryctolagus cuniculus, microsome; summary of the method: as §1
[21] = Drug metabolism in rabbit liver microsomes assessed as 7-(1,3-Dimethyl-5-(3-methyl-4-(trifluoromethyl)phenyl)-1H-pyrazol-4-yl)-5-(hydroxymethyl)-2-methylimidazo[5,1-f ][1,2,4]triazin-4(3H)-one formation at 20 uM after 1 hr by UHPLC-UV-HRMS method; format: ADME, Oryctolagus cuniculus, microsome; summary of the method: as §1
[22] = Drug metabolism in rabbit liver microsomes assessed as 5-(Hydroxymethyl)-7-(3-(hydroxymethyl)-1-methyl-5-(3-methyl-4-(trifluoromethyl)phenyl)-1H-pyrazol-4-yl)-2-methylimidazo[5,1-f ][1,2,4]triazin-4(3H)-one formation at 20 uM after 1 hr by UHPLC-UV-HRMS method; format: ADME, Oryctolagus cuniculus, microsome; summary of the method: as §1
[23] = Drug metabolism in rabbit liver microsomes assessed as 5-(Hydroxymethyl)-7-(5-(3-(hydroxymethyl)-4-(trifluoromethyl)phenyl)-1,3-dimethyl-1H-pyrazol-4-yl)-2-methylimidazo[5,1-f ][1,2,4]triazin-4(3H)-one formation at 20 uM after 1 hr by UHPLC-UV-HRMS method; format: ADME, Oryctolagus cuniculus, microsome; summary of the method: as §1
[24] = Drug metabolism in hamster liver microsomes assessed as 7-(1,3-Dimethyl-5-(4-(trifluoromethyl)phenyl)-1H-pyrazol-4-yl)-5-(methoxymethyl)-2-methyl-4-oxo-3,4-dihydroimidazo[5,1-f ][1,2,4]-triazine 1-oxide formation at 20 uM after 1 hr by UHPLC-UV-HRMS method; format: ADME, microsome; details: cricetinae; summary of the method: as §1
[25] = Drug metabolism in hamster liver microsomes assessed as 7-(3-(Hydroxymethyl)-5-(4-(trifluoromethyl)phenyl)-1H-pyrazol-4-yl)-5-(methoxymethyl)-2-methylimidazo[5,1-f ][1,2,4]triazin-4(3H)-one formation at 20 uM after 1 hr by UHPLC-UV-HRMS method; format: ADME, microsome; details: cricetinae; summary of the method: as §1
[26] = Drug metabolism in hamster liver microsomes assessed as 5-(Hydroxymethyl)-2-methyl-7-(3-methyl-5-(4-(trifluoromethyl)-phenyl)-1H-pyrazol-4-yl)imidazo[5,1-f ][1,2,4]triazin-4(3H)-one formation at 20 uM after 1 hr by UHPLC-UV-HRMS method; format: ADME, microsome; details: cricetinae; summary of the method: as §1
[27] = Drug metabolism in hamster liver microsomes assessed as 5-(Methoxymethyl)-2-methyl-7-(3-methyl-5-(4-(trifluoromethyl)-phenyl)-1H-pyrazol-4-yl)imidazo[5,1-f ][1,2,4]triazin-4(3H)-one formation at 20 uM after 1 hr by UHPLC-UV-HRMS method; format: ADME, microsome; details: cricetinae; summary of the method: as §1
Liver [28] = experiment: Drug metabolism in human liver microsomes assessed as 5-(5-((2-Hydroxycyclopentyl)methyl)-4,5,6,7-tetrahydropyrazolo-[1,5-a]pyrazin-3-yl)-7-methylimidazo[5,1-f][1,2,4]triazin-4(3H)-one diastereomer 2 formation at 20 uM after 1.5 hrs by UHPLC-UV-HRMS method; format: ADME, microsome; summary of the method: as §1
Liver [29] = experiment: Drug metabolism in human liver microsomes assessed as 5-(5-((2-Hydroxycyclopentyl)methyl)-4,5,6,7-tetrahydropyrazolo-[1,5-a]pyrazin-3-yl)-7-methylimidazo[5,1-f][1,2,4]triazin-4(3H)-one diastereomer 1 formation at 20 uM after 1.5 hrs by UHPLC-UV-HRMS method; format: ADME, microsome; summary of the method: as §1

cGMP-dependent 3',5'-cyclic phosphodiesterase, sequence (O00408 whole entry): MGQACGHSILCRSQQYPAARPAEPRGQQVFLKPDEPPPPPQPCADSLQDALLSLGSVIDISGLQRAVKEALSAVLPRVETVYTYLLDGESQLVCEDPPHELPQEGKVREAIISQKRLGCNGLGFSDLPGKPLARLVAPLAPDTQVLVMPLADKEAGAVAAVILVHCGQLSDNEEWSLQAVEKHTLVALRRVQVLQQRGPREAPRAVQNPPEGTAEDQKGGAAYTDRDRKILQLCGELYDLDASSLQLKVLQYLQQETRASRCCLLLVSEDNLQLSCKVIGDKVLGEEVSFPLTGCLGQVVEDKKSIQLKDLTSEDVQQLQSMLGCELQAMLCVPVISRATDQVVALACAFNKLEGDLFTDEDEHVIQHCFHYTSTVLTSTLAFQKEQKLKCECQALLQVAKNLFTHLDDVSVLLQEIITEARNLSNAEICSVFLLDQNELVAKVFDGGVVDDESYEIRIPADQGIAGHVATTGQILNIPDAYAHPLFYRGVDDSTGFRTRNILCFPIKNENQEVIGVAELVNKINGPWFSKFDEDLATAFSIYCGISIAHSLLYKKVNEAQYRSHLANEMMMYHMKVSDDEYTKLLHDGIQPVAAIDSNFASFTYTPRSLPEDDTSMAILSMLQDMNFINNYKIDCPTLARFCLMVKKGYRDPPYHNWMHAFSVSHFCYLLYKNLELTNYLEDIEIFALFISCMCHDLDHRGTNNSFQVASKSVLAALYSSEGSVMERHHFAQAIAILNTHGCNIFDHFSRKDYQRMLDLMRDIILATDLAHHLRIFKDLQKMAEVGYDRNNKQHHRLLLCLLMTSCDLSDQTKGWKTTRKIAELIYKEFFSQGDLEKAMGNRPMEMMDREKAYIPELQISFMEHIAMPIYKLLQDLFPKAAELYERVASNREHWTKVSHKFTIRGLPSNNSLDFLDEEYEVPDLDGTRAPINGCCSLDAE

Drug metabolism [1]: Metabolite_Detected | Drug metabolism [2]: Metabolite_Detected | hepatocyte CLint at 1 µM [3]: 5.3 µL/min/1e6 cells | Papp at 1.5 h [4]: 23 ×10⁻⁶ cm/s
Structure (SMILES): Cc1nn2c(-c3c(C)nn(C)c3-c3ccc(C(F)(F)F)cc3)nc(C(F)F)c2c(=O)[nH]1

Drug metabolism [5]: Metabolite_Detected | Drug metabolism [6]: Metabolite_Detected | Drug metabolism [7]: Metabolite_Detected | Stability [8]: Stable | Drug metabolism [9]: Metabolite_Detected
Structure (SMILES): COc1ccc(-c2c(-c3nc(C)c4c(=O)[nH]c(C)nn34)c(C)nn2C)cn1

Drug metabolism (Liver [10]): Metabolite_Detected | Drug metabolism (Liver [11]): Metabolite_Detected | hepatocyte CLint at 1 µM [3]: 32 µL/min/1e6 cells
Structure (SMILES): Cc1nn2c(-c3c(C)nn(C)c3-c3ccc(Cl)cc3)nc(C)c2c(=O)[nH]1

Drug metabolism [12]: Metabolite_Detected | Papp at 1.5 h [4]: 16 ×10⁻⁶ cm/s | Drug metabolism [13]: Metabolite_Detected | Drug metabolism [14]: Metabolite_Detected | Stability [8]: Stable | Drug metabolism [15]: Metabolite_Detected
Structure (SMILES): Cc1nn2c(-c3c(C)nn(C)c3-c3ccc(C(F)(F)F)cn3)nc(C)c2c(=O)[nH]1

IC50 [16]: > 2000 nM | hepatocyte CLint at 1 µM [3]: 5.4 µL/min/1e6 cells | Drug metabolism (Liver [17]): Metabolite_Detected | Papp at 1.5 h [4]: 1.8 ×10⁻⁶ cm/s
Structure (SMILES): Cc1nc(-c2cnn3c2CN(CC2CCCC2O)CC3)c2c(=O)[nH]cnn12 (single isomer, unassigned; diastereomer 1)

Drug metabolism [18]: Metabolite_Detected | hepatocyte CLint at 1 µM [3]: 19 µL/min/1e6 cells | Drug metabolism [19]: Metabolite_Detected | Drug metabolism [20]: Metabolite_Detected | Papp at 1.5 h [4]: 28 ×10⁻⁶ cm/s | Drug metabolism [21]: Metabolite_Detected | Drug metabolism [22]: Metabolite_Detected | Drug metabolism [23]: Metabolite_Detected
Structure (SMILES): Cc1nn2c(-c3c(C)nn(C)c3-c3ccc(C(F)(F)F)c(C)c3)nc(C)c2c(=O)[nH]1

Drug metabolism [24]: Metabolite_Detected | Drug metabolism [25]: Metabolite_Detected | hepatocyte CLint at 1 µM [3]: 4.7 µL/min/1e6 cells | Drug metabolism [26]: Metabolite_Detected | Papp at 1.5 h [4]: 13 ×10⁻⁶ cm/s | Drug metabolism [27]: Metabolite_Detected
Structure (SMILES): COCc1nc(-c2c(C)nn(C)c2-c2ccc(C(F)(F)F)cc2)n2nc(C)[nH]c(=O)c12

Drug metabolism (Liver [28]): Metabolite_Detected | hepatocyte CLint at 1 µM [3]: 16 µL/min/1e6 cells | Papp at 1.5 h [4]: 24 ×10⁻⁶ cm/s | Drug metabolism (Liver [29]): Metabolite_Detected
Structure (SMILES): Cc1nc(-c2cnn3c2CN(CC2CCCC2)CC3)c2c(=O)[nH]cnn12
